These results are taken from the array DNA melting data of Ke et al. (doi:10.1101/2024.01.08.574731).

The nature of series [1]: melting temperature; fluorescence melt of hairpins on a sequencing array, two-state fit, raised by 9.35 °C to match UV melts. The settings on record: sodium 0.088 M. The method, boiled down: (§1)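 Cy3 signals were normalised both to pre-quench Cy3 and to control constructs. They came from library hairpins carrying annealed Cy3 and quencher oligos on a sequenced MiSeq flow cell, imaged in 50 mM Na-HEPES pH 8.0, 25 mM NaCl, in 2.5 °C steps up to 60 °C. Bootstrapped two-state fits gave melting temperature and folding enthalpy, and four replicates were combined by inverse variance. Fitted temperatures were then raised by 9.35 °C to match UV melts.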

Series [2] in a line: folding enthalpy; higher = less favourable; fluorescence melt of hairpins on a sequencing array, two-state fit. To be noted: sodium 0.088 M. An outline of the steps: as §1

For the sequence GTTAGAGGAAACTTTAAC ((((.((....)).)))), the Tm in series [1] stood at 27.5 °C. Moreover, in series [2], the folding enthalpy is -15.5 kcal/mol.
For GTTAGCACGAAAGTGAAC (((..(((....)))))), in that order: 27 °C and -11.6 kcal/mol.
Consider GTTAGCGAAAGCTCTAAC ((((((....)))..))), for which the Tm in series [1] came to 25.6 °C. In addition, the folding enthalpy in series [2] was -8.83 kcal/mol.
Turning to GTTAGCGAAAGCTGAAC ((((((....))).))), the Tm in series [1] turned out to be 38.4 °C. In addition, in series [2], the folding enthalpy was -13.2 kcal/mol.
Regarding GTTAGCGAAAGCTTAAC ((((((....))).))), the Tm in series [1] turned out to be 42.8 °C. Also, the folding enthalpy in series [2] is -13.9 kcal/mol.
For GTTAGGCCGAAAGGCAAC (((..(((....)))))), in that order: 32.1 °C and -9.31 kcal/mol.
For GTTAGGGAAACCTAAC ((((((....)))))), in that order: 48.4 °C and -30.8 kcal/mol.
In the same order, the values of GTTAGGGGAAACCCTGAC ((.((((....)))).)) are 45.6 °C and -28.4 kcal/mol.
Take GTTAGGGGAAACCTTAAC ((((.((....)).)))): the Tm in series [1] is 33.4 °C. Further, in series [2], the folding enthalpy was -22.3 kcal/mol.
For GTTAGTGAAAACTAAC ((((((....)))))), the Tm in series [1] was found to be 49.3 °C. The folding enthalpy in series [2] is -33.4 kcal/mol.
For GTTAGTGGAAACACTAGC (.(((((....))))).), in that order: 40 °C and -21.1 kcal/mol.
Take GTTAGTGGAAACACTGAC ((.((((....)))).)): in series [1], the Tm amounted to 44.7 °C. Further, the folding enthalpy in series [2] is -24.2 kcal/mol.
For GTTATACGAAAGTACAAC (((.(((....))).))), in that order: 33.2 °C and -17.4 kcal/mol.
In the same order, the values of GTTATCACGAAAGTGAAC (((..(((....)))))) are 28.5 °C and -10.2 kcal/mol.
In the same order, the values of GTTATCGGAAACGATGAC ((.((((....)))).)) are 47.1 °C and -25.2 kcal/mol.
On to GTTATGGGAAACCACAAC (((.(((....))).))), for which the Tm in series [1] is 29.2 °C. Besides, the folding enthalpy in series [2] was -14.9 kcal/mol.
In the same order, the values of GTTATGGGAAACCGTAAC ((((.((....)).)))) are 44.2 °C and -33.2 kcal/mol.
For GTTCAAGGAAACTTGGAC ((.((((....)))).)), in that order: 43.7 °C and -20.7 kcal/mol.
Regarding GTTCACACGAAAGTGAAC (((..(((....)))))), the Tm in series [1] stood at 49.2 °C. In addition, the folding enthalpy in series [2] was -23.8 kcal/mol.
For GTTCACGAAAGTGTCAAC ((((((....)))..))), in that order: 28.6 °C and -10.7 kcal/mol.
For GTTCACGGAAACGTGAGC (.(((((....))))).), in that order: 52.1 °C and -22.2 kcal/mol.
For GTTCAGGGAAACCTGAAC (((((((....))))))), in that order: 60.4 °C and -43.2 kcal/mol.
Take GTTCATGGAAACATGGAC ((.((((....)))).)): the Tm in series [1] worked out at 46.3 °C. The folding enthalpy in series [2] was -27.7 kcal/mol.
For GTTCCACGAAAGTGAAC (((.(((....)))))), in that order: 41.8 °C and -17.7 kcal/mol.
On to GTTCCACGAAAGTGCAAC (((.(((....))).))), for which the Tm in series [1] is 33.5 °C. In addition, in series [2], the folding enthalpy was -16.9 kcal/mol.
In the same order, the values of GTTCCACGAAAGTGTAAC (((.(((....))).))) are 38.4 °C and -26.2 kcal/mol.
In the same order, the values of GTTCCAGAAATGGAAC ((((((....)))))) are 53.4 °C and -32.2 kcal/mol.
In the same order, the values of GTTCCAGGAAACTGAAAC (((.(((....))).))) are 30.4 °C and -19.4 kcal/mol.
Take GTTCCAGGAAACTGGGAC ((.((((....)))).)): the Tm in series [1] came out at 49.3 °C. Further, the folding enthalpy in series [2] is -27.6 kcal/mol.
For GTTCCCCCGAAAGGGAAC (((..(((....)))))), in that order: 51.6 °C and -34.7 kcal/mol.
For GTTCCCCGAAAGGGAAAC (((.(((....))).))), in that order: 46.5 °C and -19.3 kcal/mol.
For GTTCCCGAAAGGGATAAC ((((((....)))..))), in that order: 36.5 °C and -10.2 kcal/mol.
Regarding GTTCCCGAAAGGGCAAC ((((((....))).))), the Tm in series [1] was 40.4 °C. The folding enthalpy in series [2] was -14.7 kcal/mol.
For GTTCCGGGAAACCAGAAC ((((.((....)).)))), in that order: 38.7 °C and -31.7 kcal/mol.
For GTTCCGGGAAACCGGAAC (((((((....))))))), in that order: 68.7 °C and -30.1 kcal/mol.
For GTTCCGGGAAACCGGGAC ((.((((....)))).)), in that order: 57.4 °C and -35.5 kcal/mol.
Regarding GTTCCGGGAAACTGGGAC ((.((.(....).)).)), the Tm in series [1] turned out to be 41.4 °C. Further, the folding enthalpy in series [2] is -28.2 kcal/mol.
For the sequence GTTCCTCGAAAGAGAAC (((.(((....)))))), the Tm in series [1] is 36.3 °C. Also, the folding enthalpy in series [2] was -24.1 kcal/mol.
In the same order, the values of GTTCCTGGAAACAGGGAC ((.((((....)))).)) are 50.8 °C and -35.1 kcal/mol.
For GTTCGACGAAAGTCTAAC (((.(((....))).))), in that order: 42.5 °C and -24.8 kcal/mol.
For GTTCGAGCGAAAGCTAAC (((..(((....)))))), in that order: 24.6 °C and -7.3 kcal/mol.
For GTTCGAGGAAACTCAAAC (((.(((....))).))), the Tm in series [1] was 31 °C. Besides, in series [2], the folding enthalpy was -13.8 kcal/mol.
For GTTCGAGGAAACTCGGAC ((.((((....)))).)), in that order: 51.3 °C and -40.9 kcal/mol.
In the same order, the values of GTTCGCCCGAAAGGGAAC (((..(((....)))))) are 35.9 °C and -13.9 kcal/mol.
Take GTTCGCCGAAAGGCTAAC (((.(((....))).))): the Tm in series [1] came to 44.7 °C. The folding enthalpy in series [2] was -19.6 kcal/mol.
In the same order, the values of GTTCGCGAAAGCGCAAC ((((((....))).))) are 45.6 °C and -13.9 kcal/mol.
In the case of GTTCGCGAAAGCGCTAAC ((((((....)))..))), in series [1], the Tm stood at 25.1 °C. Moreover, the folding enthalpy in series [2] is -9.92 kcal/mol.
For GTTCGCGAAAGCGGAAC ((((((....))).))), the Tm in series [1] was found to be 54.4 °C. Moreover, the folding enthalpy in series [2] was -17.6 kcal/mol.
For GTTCGCGAAAGCGTGAAC ((((((....)))..))), in that order: 40.5 °C and -13 kcal/mol.
In the same order, the values of GTTCGCGAAAGCGTTAAC ((((((....)))..))) are 27.8 °C and -10.9 kcal/mol.
In the same order, the values of GTTCGCGGAAACGCGAGC (.(((((....))))).) are 59.2 °C and -15.7 kcal/mol.
For the sequence GTTCGCGGAAACGCGGAC ((.((((....)))).)), the Tm in series [1] amounted to 60.7 °C. Further, the folding enthalpy in series [2] is -26.6 kcal/mol.
In the same order, the values of GTTCGGCGAAAGCCAAAC (((.(((....))).))) are 46.5 °C and -15.5 kcal/mol.
On to GTTCGGGGAAACTCGAAC (((((.(....).))))), for which the Tm in series [1] came to 51.3 °C. Also, the folding enthalpy in series [2] is -30.8 kcal/mol.
In the same order, the values of GTTCGTGGAAACATGGAC ((.(.((....)).).)) are 34.7 °C and -16.1 kcal/mol.
In the same order, the values of GTTCTACGAAAGTAAAC (((.(((....)))))) are 27.6 °C and -10.8 kcal/mol.
In the case of GTTCTAGGAAACTAGAGC (.(((((....))))).), the Tm in series [1] was 35.6 °C. The folding enthalpy in series [2] was -24.7 kcal/mol.
Consider GTTCTCCGAAAGGACAAC (((.(((....))).))), for which the Tm in series [1] amounted to 30 °C. Besides, the folding enthalpy in series [2] was -15.6 kcal/mol.
In the same order, the values of GTTCTCGAAAGAGAGAAC ((((((....)))..))) are 46.4 °C and -25.1 kcal/mol.
For GTTCTCGAAAGAGCAAC ((((((....))).))), in that order: 32.7 °C and -17 kcal/mol.
In the same order, the values of GTTCTCGAAAGAGGTAAC ((((((....)))..))) are 22.7 °C and -8.25 kcal/mol.
As for GTTCTCGGAAACGAGAGC (.(((((....))))).), the Tm in series [1] came out at 48.2 °C. The folding enthalpy in series [2] is -27.5 kcal/mol.
GTTCTCTCGAAAGAGAAC (((..(((....)))))): the Tm in series [1] was 51.1 °C. The folding enthalpy in series [2] was -34.5 kcal/mol.
For GTTCTGAAAAGAAC (((((....))))), in that order: 47 °C and -27.5 kcal/mol.
For GTTCTGCGAAAGCATAAC (((.(((....))).))), in that order: 43.7 °C and -25 kcal/mol.
For GTTCTGGCGAAAGCCAAC (((..(((....)))))), in that order: 19.8 °C and -7.18 kcal/mol.
GTTCTGGGAAACCAGAGC (.(((((....))))).): the Tm in series [1] worked out at 46.3 °C. Further, the folding enthalpy in series [2] is -24.2 kcal/mol.
For GTTCTGGGAAACTAGAGC (.(((.(....).))).), in that order: 24.9 °C and -8.92 kcal/mol.
In the same order, the values of GTTCTTCCGAAAGGAAAC (((..(((....)))))) are 27.5 °C and -13.6 kcal/mol.
For GTTCTTCGAAAGAATAAC (((.(((....))).))), in that order: 33.6 °C and -15.6 kcal/mol.
As for GTTCTTGAAAAAGAAC ((((((....)))))), the Tm in series [1] turned out to be 46.9 °C. In series [2], the folding enthalpy was -34.2 kcal/mol.
For GTTCTTGGAAACAGGAAC ((((.((....)).)))), in that order: 39.9 °C and -34.1 kcal/mol.
In the same order, the values of GTTGAACCGAAAGGTAAC (((..(((....)))))) are 31.1 °C and -12.9 kcal/mol.
